This passage reports Activity and IC50 results from ChEMBL document CHEMBL1909534, “Solvent-free, microwave assisted Knoevenagel condensation of novel 2,5-disubstituted indole analogues and their biological evaluation” (Eur J Med Chem, 2011).

Activity calls are given as the source filed them. The rule behind the calls is not given here.

In experiment [1] the test system is Radical scavenging activity. Description: Antioxidant activity assessed as DPPH free radical scavenging activity after 20 mins. It is filed as functional. Summed up: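 DPPH method: samples at 10, 50 and 100 μg/100 μl made up to 100 μl with MeOH, mixed with 5 mL 0.1 mM methanolic DPPH, shaken, left 20 min at 27 °C; A517 read against control without sample. % scavenging = (control OD − sample OD)/control OD × 100. BHA as standard.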
(Loss of DPPH colour is used to gauge radical scavenging.)

Experiment [2] in a line: Antioxidant activity assessed as equivalents of ascorbic acid at 10 to 500 ug after 90 mins. It is filed as functional. The gist of the method: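 Phosphomolybdenum method: 10, 50 and 500 μg samples mixed with 1.9 mL reagent (0.6 M sulfuric acid, 28 mM sodium phosphate, 4 mM ammonium molybdate), held 90 min at 95 °C, cooled, A695 read against blank. Values are μg ascorbic acid equivalents per mg, taken from an ascorbic acid standard curve.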

Experiment [3] can be described thus: Antioxidant activity assessed as ferric ion reducing ability at after 20 mins by spectrophotometric analysis. It counts as functional. Summed up:
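10, 50 and 500 μg samples in 2.5 mL 200 mmol/L sodium phosphate pH 6.6 plus 2.5 mL 1% potassium ferricyanide, 20 min at 50 °C. Then 2.5 mL 10% TCA added; 5 mL of this mixed with 5 mL water and 1 mL 0.1% FeCl3, and A700 read. BHA as standard.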

A further experiment deals with A549. Description: Cytotoxicity against human A549 cells by MTT assay. It counts as functional, cell-based. Summed up: (§1)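 Cells grown in RPMI 1640 with 10% FCS, penicillin 100 U/mL and streptomycin 100 μg/mL at 37 °C, 5% CO₂. Seeded at 1 × 10⁵ cells/well. Compounds diluted in DMSO, tested at 0–100 µg/mL. Viability read by MTT kit, with medium-only wells as control. IC50 derived by non-linear regression from three independent experiments.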
(Tetrazolium dyes change colour on reduction, which living cells bring about.)

Another experiment has as its system HEp-2. Description: Cytotoxicity against human Hep2 cells by MTT assay. It is filed as functional, cell-based. The gist of the method:
as §1

The subject of another experiment is HeLa. Description: Cytotoxicity against human HeLa cells by MTT assay. It is filed as functional, cell-based. The gist of the method:
as §1

A word on the IC50: it is the midpoint of a concentration-inhibition curve. Low readings indicate inhibition by little substance, high ones a need for much substance. Take `Cc1ccc2[nH]c(-c3ccccc3)c(C=C3C(=O)NC(=S)NC3=O)c2c1`: the outcome in experiment [1] was inactive. Further, in experiment [2], the outcome was Active. In addition, the Activity entry in experiment [3] is “Dose-dependent effect”. The IC50 in the experiment with A549, in the experiment with HEp-2 and in the experiment on HeLa was above 100 µM in each case.

`CC1=NNC(=O)/C1=C/c1c(-c2ccccc2)[nH]c2ccc(Cl)cc12`: the Activity entry in experiment [1] and in experiment [3] was “Dose-dependent effect” in each case. Also, the result in experiment [2] was Active. Moreover, the figures for the IC50 in the experiment on A549, with HEp-2 and with HeLa were 1 µM, 7.9 µM and 2.1 µM, respectively.

With `O=C1NC(=S)NC(=O)C1=Cc1c[nH]c2ccccc12`, the Activity entry in experiment [1] and in experiment [3] was “Dose-dependent effect” in each case. In addition, the outcome in experiment [2] was Active. Further, the figures for the IC50 in the experiment with A549, with HEp-2 and with HeLa were 52.3 µM, above 100 µM and 63 µM, respectively.

On to `Cc1ccc2[nH]c(-c3ccccc3)c(/C=C3\SC(=O)NC3=O)c2c1`, for which, in experiment [1], the result was inactive. In addition, the result in experiment [2] was Active. For the same compound, the Activity result in experiment [3] was “Dose-dependent effect”. The IC50 in the experiment on A549, in the experiment on HEp-2 and in the experiment on HeLa was above 100 µM each time.

For `O=C1NC(=O)/C(=C/c2c(-c3ccccc3)[nH]c3ccc(Cl)cc23)S1`, the Activity result in experiment [1] and in experiment [3] was “Dose-dependent effect” throughout. Besides, the outcome in experiment [2] was Active. Further, the IC50 in the experiment on A549 is 4.5 µM; with HEp-2, 12.1 µM; with HeLa it was 7 µM.

In the case of `Cc1ccc2[nH]c(-c3ccccc3)c(C=C3C(=O)NC(=O)NC3=O)c2c1`, in experiment [1], the outcome was inactive. Further, in experiment [2], the outcome was Active. Besides, the Activity entry in experiment [3] was “Dose-dependent effect”. In addition, the IC50 with A549, in the experiment with HEp-2 and with HeLa was above 100 µM each time.

Take `CC1=NNC(=O)/C1=C/c1c[nH]c2ccccc12`: the Activity entry in experiment [1] and in experiment [3] was “Dose-dependent effect” each time. Moreover, the outcome in experiment [2] was Active. The IC50 stood at 3.4 µM in the experiment on A549, 1.2 µM in the experiment on HEp-2 and 33.1 µM with HeLa.

On to `O=C1NC(=O)C(=Cc2c(-c3ccccc3)[nH]c3ccc(Cl)cc23)C(=O)N1`, for which the Activity result in experiment [1] and in experiment [3] was “Dose-dependent effect” each time. Further, the result in experiment [2] was Active. The IC50 was 27 µM in the experiment with A549, above 100 µM in the experiment with HEp-2 and 30 µM with HeLa.

With `O=C1NC(=S)NC(=O)C1=Cc1c(-c2ccccc2)[nH]c2ccc(Cl)cc12`, the Activity entry in experiment [1] and in experiment [3] was “Dose-dependent effect” throughout. Moreover, the outcome in experiment [2] was Active. Also, the IC50 in the experiment with A549 came out at 27.5 µM; with HEp-2, 45.7 µM; in the experiment on HeLa, 23.5 µM.

As for `CC1=NNC(=O)/C1=C/c1c(-c2ccccc2)[nH]c2ccc(C)cc12`, in experiment [1], the outcome was inactive. Also, the result in experiment [2] was Active. For the same compound, in experiment [3], the Activity result is “Dose-dependent effect”. Also, the IC50 in the experiment on A549 was 7.7 µM; in the experiment on HEp-2 it was 26.3 µM; with HeLa, above 100 µM.

With `O=C1NC(=O)/C(=C/c2c[nH]c3ccccc23)S1`, the Activity result in experiment [1] and in experiment [3] was “Dose-dependent effect” in each case. The outcome in experiment [2] was Active. Also, the IC50 is 87.7 µM in the experiment with A549, above 100 µM in the experiment on HEp-2 and 60.7 µM in the experiment with HeLa.

Regarding `O=C1NC(=O)C(=Cc2c[nH]c3ccccc23)C(=O)N1`, the Activity result in experiment [1] and in experiment [3] was “Dose-dependent effect” each time. For the same compound, in experiment [2], the result was Active. The IC50 is 77.4 µM with A549, above 100 µM in the experiment with HEp-2 and 74 µM in the experiment with HeLa.

As to `COc1cccc2c1C(=O)c1c(O)c3c(c(O)c1C2=O)C[C@@](O)(C(=O)CO)C[C@@H]3O[C@H]1C[C@H](N)[C@H](O)[C@H](C)O1` [DOXORUBICIN], the results for the IC50 in the experiment with A549, with HEp-2 and with HeLa were 0.7 µM, 8.7 µM and 0.71 µM, respectively.
